The source of these data is the RNAGym collection of RNA variant scans (doi:10.1126/science.aae0568).

Variants at the floor of the assay were thinned out.

First the molecules themselves.
B1: tRNA (parent)
chain: GUUCCGUUGGCGUAAUGGUAACGCGUCUCCCUCCUAAGGAGAAGACUGCGGGUUCGAGUCCCGUACGGAACG

This data set covers variants of B1. The data set is described as follows: yeast fitness relative to wild type (ratio to wild type); higher = fitter; tRNA-Arg(CCU), competitive growth, 37 C, YPD. Put shortly: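 For this measurement, the tRNA-Arg(CCU) gene was varied by chemical synthesis at a 3% per-site mutation rate across 69 sites, and each variant was placed at the native genomic locus in Saccharomyces cerevisiae. The pooled strains went through a 24-hour competition in YPD at 37°C in six parallel replicates, with amplicons from start and end populations read by 100-nucleotide paired-end sequencing. Darwinian fitness relative to wild type followed from the change in each genotype's frequency. Genotypes needed ≥ 100 starting reads, and estimates < 0.5 were set to 0.5.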
Take GUUCCGUUGGCCUAAUGGUAACGCGUCUCCCUCCUAAGGAGAAGACUGCGGGUUGGAGUCCCGUAUGGAACG [G12C C55G C66U]: the yeast fitness is at most 0.5.
As for GUUCGGUUGGCGUAAUGGUAACGCGCCUCUCUCCUAAGGAGAAGACUGUGGGUUCGAGUCCCGUACGGAACG [C5G U26C C30U C49U], the figure is at most 0.5; as for GUUCCGUUGGCGUAAUGGUGACGCGUCUCCCUCCUAAGGAAAAGACUGCGGGUUCGAGUCCCGUACGGAACG [A20G G41A], 1.2.
For the variant GUUCCGUUGGCGUAAUGGUUACACGUCUCCCUCCUAAGGAGAAGACUGCGGGUUCGAGUCCCGUAUGGAACG [A20U G23A C66U], the yeast fitness amounted to 0.55.
For the variant GUUCCGUAGGCGUAAUGGUAACGCGUCUCCCUCCUAAGGCGAAGACUGCGGGUUCGAGUCCCGUACGGAACG [U8A A40C], the yeast fitness is 0.774.
For the variant GUUCCGUUGGCGUAAUGGUAACGAGUCUCCCUCCUGAGGAGAGGACUGCGGGUUCGAGUCCCGUACGGAACG [C24A A36G A43G], the yeast fitness was at most 0.5.
With GUUCCGUUGGCGUAAGGGUAACGCGUCUCCGUCCUAAGGAGAAGACUCCGGGUUCGUGUCCCGUACGGAACG [U16G C31G G48C A57U], the yeast fitness is at most 0.5.
Take GUUCCGUUCGCGUAAAGGUAACGUGUCUCUCUCCUAAGGAGAAGACUGCGGGUUCGAGUCCCGUACGGAACG [G9C U16A C24U C30U]: the yeast fitness was 0.533.
GUUCCGUUGGCGGAAUGGUAACGCGUCUCCCUCCUAAGGAGAAGACUGCGGGUUCGAGUCCCCUACGGAACG [U13G G63C]: the yeast fitness came out at 0.696.
The result for GUUUCGUUGGCGUACUGGUAACGCGUCUCGCUCCUAAGGAGAAGACUGCGGAUUCGAGUCCCGUCCGGAACG [C4U A15C C30G G52A A65C] reads at most 0.5.
As for GUUCCGUUGGCGUAAUGGUAACGCGUCUCCCUCCGAAGGAGAAGACUGCGGGUUUGAGUCCCGUACGGAACG [U35G C55U], the figure is 0.664; as for GUUCCGUUGGCGUAGUGGUAACGCAUAUCCCUCCUAAGGAGAAGACUGCAGGUUCGAGUCCCGUACGGAACG [A15G G25A C27A G50A], 0.592; as for GUUCCGUUGGCCUAAUGGUAACGCGUCUCUCUCUUAAGGAGGAGACUGCGGGUUCGCGUCCCGUACGGAACG [G12C C30U C34U A42G A57C], at most 0.5.
Turning to GUUCCGUUGGCGUAAUGGUAACGCGUCUCCCUGCUAAGGAGUAGGCUGCGGGUUCGAGUCCCGUACGGAACG [C33G A42U A45G], the yeast fitness is at most 0.5.
As for GUUCCAUGGGCGAAAUGGUAACGCGUCUCUCUCCUAAGCAGAAGACUGCGGGUUGGAGUCCCGUACGGAACG [G6A U8G U13A C30U G39C C55G], the figure is at most 0.5.
The result for GUUCGGUUGGCGUAAUAGUCACGCGUCUCCCUCCUAAGGAGAAGACUGGGGGUUCGAGUCCCGUACGGAACG [C5G G17A A20C C49G] reads 0.551.
The result for GUUCCGUUGGCGUAAUGGUAAUGGGUCUCGCUCCUAAGGUGAAGACUGCGGGUUCGAGUCCCGUACGGAACG [C22U C24G C30G A40U] reads at most 0.5; that for GUUCCGCUGGCGUAAUGGUAACGCGUCUCCCUCCUAAGGAGAAGACUGCGGGUUCGAGUCCCGUACGCUACG [U7C G68C A69U], 0.612.
As to GUUCCGUUGGCGUAAUGGUAACGUGUCUCCCUCCUAAGGAGAAGACUGCGGGCUUGAGUCCCGUACGGAACG [C24U U53C C55U], the yeast fitness is at most 0.5.
Regarding GUUCCGUUAACGUAAUGGUAACGCGUCUCCGUCCUAAGGAGAAGACUGCGGAUUCGAGUCGCGUACGGAACG [G9A G10A C31G G52A C61G], the yeast fitness is at most 0.5.
As to GUUCCGUUGGCGUUAUGGUAGCGCGUCUCCCUCCUAAGGAGAUGACUGCGGGUUCGACUCCCGUACGGAACG [A14U A21G A43U G58C], the yeast fitness is at most 0.5.
The result for GUUCAGUUGGCGUAAUGGUAACGCGUCUCCCUUCUAAGGAGAUGACUGGCGGUUCGAGUCUCGUAUGGAACG [C5A C33U A43U C49G G50C C61U C66U] reads at most 0.5; that for GUUACGUUGGCGUAGUAGUAACGCGUCUCCCCCCUAAGGAGAAGACUGCGGGUUCGAGUCCAGUACGGUACG [C4A A15G G17A U32C C62A A69U], at most 0.5; that for GUUCCGUUGACGUAAUGGUUACGCGUCUCCCUCCCAAGGAGAAGACUCCGGGUUCGAGUACCGUACGGCACG [G10A A20U U35C G48C C60A A69C], at most 0.5.
As for GUUCCGUUAGCGUAAUGGUAAAGCGUCUCCCUCCUAUGGAGAAGACUGCGGGUUGGAGUCCCGUACGGAACG [G9A C22A A37U C55G], the figure is at most 0.5; as for GUUCCGUUGGCGUGAUGGUAACGCGUCUCCCUCCUAAGGAGAAGACUGCGGGUUCGACUCCCGUACGGAUCG [A14G G58C A70U], 0.892.
As for GUUCCGUUGGCGUAAGGGUAACGCGUGUCCCUCCUAAGGAGAAGACUGCGGGUUCGAGUCCCGUACGGAACG [U16G C27G], the figure is 0.639; as for GUUCCGUUGGCGUAAUCGUAACGCGUCUCCCUCCUAAGCAGAAGACUGCGGGUUCGAGUCCCGUACGGAACG [G17C G39C], 0.59; as for GUUCCGUUGGUGCAAUGGUAACGAGUCUCCCUCCUAAGGAGAAGACAGCGGGUUCGAGUCCCGUACGGAACG [C11U U13C C24A U47A], at most 0.5.
For GUUCCGUUGGCGUAAUGGUAACGCGUCUCCCUGCUAAGGAGAAAACCGCGGGUUCGGGUCCCGUACGGAACG [C33G G44A U47C A57G], the yeast fitness was at most 0.5.
Regarding GUUCCGUUGGCGUAAUGGUAACGCGUCUCCCGCCGCAGGAGAAGACUGCGGGUUCGAGUCGCGUACGGAGCG [U32G U35G A36C C61G A70G], the yeast fitness amounted to 0.583.
The result for GUUCCGUUGGCGUAAUGGUAACGCGUCUCCCUCCUAAGGAAAAGACUGCGGGUUCGAGUGCCAUGCGGAACG [G41A C60G G63A A65G] reads 0.529; that for GUUCCGUUGGCGUAAUGGUAACGCGUCUCCCUCCUAAGGAGAAGACUGCGGGUCCGGGUCCCCUCCGGAACG [U54C A57G G63C A65C], at most 0.5.
As for GUUCCGUUGCCGUAAUGGUAACGCGUCUCCCUCCUAAGGAGAAGACUGCGGGUUCGAGUCCCGUACGGCACG [G10C A69C], the figure is 0.785; as for GUUCUGUUGGCGUAAUGGUAACGCGUCUCCCUGCUAAGGAGAAGACUGCGGGUUCGAGUCACGUAUGGAACG [C5U C33G C61A C66U], at most 0.5.
For GUUCCGUUGGCGUAAUGGUAACGCGUCUCCCGCCUAAGGAGAAGACUCCGGGUUCGAGUCCCGUCCGGAACG [U32G G48C A65C], the yeast fitness is 0.574.
Regarding GAUCCGUCGGCGUAAUGGUAACGCGUCUCCCUCCUAAGGAGUAGACUGCGGGUUCGAGUCCCGUACGGAACG [U2A U8C A42U], the yeast fitness amounted to 0.64.
